How the values were obtained:
[1] = Stability of the compound in rat plasma assessed as half life at 1 uM by LC/MS/MS analysis; format: ADME, cell-free
How it was run: (§1)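 Prodrug added from acetonitrile stock (100 μM) to rat plasma or simulated gastric juice at final 1 μM. Held at 37 °C, sampled 0, 15, 30, 60, 120 min. Quenched with two volumes cold acetonitrile containing internal standard, centrifuged, supernatant analyzed by LC-MS/MS. Half-life as mean of duplicate experiments.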

[2] = Stability of the compound in rat liver microsomes assessed as half life at 1 uM by LC/MS/MS analysis; format: ADME, Microsome
How it was run: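 Rat liver microsomes (0.5 mg/mL total protein) with 1.2 mM NADPH in 100 mM phosphate buffer pH 7.4; prodrug added from acetonitrile stock (100 μM) to final 1 μM. Kept at 37 °C, sampled 0, 15, 30, 60, 120 min. Stopped with two volumes cold acetonitrile plus internal standard, centrifuged, supernatant by LC-MS/MS. Mean of duplicate experiments.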

[3] = Stability of the compound in simulated gastric juice assessed as half life at 1 uM by LC/MS/MS analysis; format: physicochemical; how it was run: as §1
[4] = Metabolic stability in rat plasma assessed as compound remaining at 50 ug/mL after 30 mins by LC-MS/MS analysis; format: ADME, cell-free; details: read-out: Stability
How it was run: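 Prodrug at 50 μg/mL in rat plasma, incubated 30 min at 37 °C; samples analyzed immediately by LC-MS/MS, reported as percent of compound remaining.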

SMILES | half-life at 1 µM [1] [min] | half-life at 1 µM [2] [min] | half-life at 1 µM [3] [min] | remaining at 0.5 h, 50 ug/mL [4] [%]
CCCc1nc(C(C)(C)O)c(C(=O)OC(C)OC(=O)C2CCCCC2)n1Cc1ccc(-c2ccccc2-c2nnn[nH]2)cc1 (stereo not drawn) | 9.68 | 2.7 | 928 | 
CCCc1nc(C(C)(C)O)c(C(=O)OCc2oc(=O)oc2C)n1Cc1ccc(-c2ccccc2-c2nnn[nH]2)cc1 [OLMESARTAN MEDOXOMIL] | 0.956 | 4.95 | > 1000 | 
CCCc1nc(C(C)(C)O)c(C(=O)OC(C)OC(=O)c2ccccc2)n1Cc1ccc(-c2ccccc2-c2nnn[nH]2)cc1 (stereo not drawn) |  |  |  | 85.8
CCCc1nc(C(C)(C)O)c(C(=O)OCc2c[nH]c(=O)[nH]c2=O)n1Cc1ccc(-c2ccccc2-c2nnn[nH]2)cc1 |  |  |  | 96.3
CCCCCCCCOC(=O)c1c(C(C)(C)O)nc(CCC)n1Cc1ccc(-c2ccccc2-c2nnn[nH]2)cc1 |  |  |  | 90.2
CCCc1nc(C(C)(C)O)c(C(=O)OCOC(=O)C23CC4CC(CC(C4)C2)C3)n1Cc1ccc(-c2ccccc2-c2nnn[nH]2)cc1 | 10 | 2.28 | 312 | 79.8

Source: ChEMBL document CHEMBL1817629, “Design, synthesis, bioconversion, and pharmacokinetics evaluation of new ester prodrugs of olmesartan” (Eur J Med Chem, 2011)
